For one experiment, the species on record is Rattus norvegicus. Briefly: Minimum effective dose producing a 40-60% decrease in serum TLDL cholesterol in rats relative to vehicle -treated controls. It is filed as functional. To be noted: read-out: MED.
Experiment [1] has as its target T1, Peroxisome proliferator-activated receptor delta (Homo sapiens, UniProt Q03181).
T1 sequence (Q03181 whole entry): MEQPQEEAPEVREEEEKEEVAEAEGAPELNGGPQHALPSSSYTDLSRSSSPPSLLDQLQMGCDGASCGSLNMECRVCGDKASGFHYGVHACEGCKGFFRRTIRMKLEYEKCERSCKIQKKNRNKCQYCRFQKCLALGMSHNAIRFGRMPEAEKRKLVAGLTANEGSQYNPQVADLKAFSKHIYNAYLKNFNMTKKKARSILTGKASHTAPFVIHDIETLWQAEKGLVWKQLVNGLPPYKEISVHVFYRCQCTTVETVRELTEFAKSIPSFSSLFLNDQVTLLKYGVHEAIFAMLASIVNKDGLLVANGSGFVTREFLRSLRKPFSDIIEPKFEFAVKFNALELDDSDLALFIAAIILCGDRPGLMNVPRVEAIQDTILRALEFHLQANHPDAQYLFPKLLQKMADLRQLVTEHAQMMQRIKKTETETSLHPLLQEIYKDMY
Briefly: Compound was tested for agonist activity on human Peroxisome proliferator activated receptor delta-GAL4 chimeric receptor in transfected CV-1 cells. The experiment is classed as functional, cell-based.

Experiment [2] deals with T2, Peroxisome proliferator-activated receptor gamma (Mus musculus, UniProt P37238).
T2 sequence (P37238 whole entry): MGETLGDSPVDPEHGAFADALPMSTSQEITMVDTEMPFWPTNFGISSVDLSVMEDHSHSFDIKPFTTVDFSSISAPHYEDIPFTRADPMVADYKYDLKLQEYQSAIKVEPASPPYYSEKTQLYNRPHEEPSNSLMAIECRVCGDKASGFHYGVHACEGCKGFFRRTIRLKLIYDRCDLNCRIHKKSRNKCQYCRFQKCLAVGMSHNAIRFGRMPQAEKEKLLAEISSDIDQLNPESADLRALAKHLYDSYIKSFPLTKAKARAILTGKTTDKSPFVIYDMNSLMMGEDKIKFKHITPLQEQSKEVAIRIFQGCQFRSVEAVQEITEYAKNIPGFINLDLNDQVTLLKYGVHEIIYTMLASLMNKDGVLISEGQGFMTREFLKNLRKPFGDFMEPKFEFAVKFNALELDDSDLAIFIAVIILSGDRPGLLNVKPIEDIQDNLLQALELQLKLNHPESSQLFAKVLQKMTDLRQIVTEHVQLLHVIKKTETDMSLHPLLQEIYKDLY
Briefly: Compound was tested for its agonist activity against murine Peroxisome proliferator activated receptor gamma-Gal4 chimeric receptor in transfected CV-1 cells. The experiment is classed as functional, cell-based.

The target of experiment [3] is T3, Peroxisome proliferator-activated receptor delta (Mus musculus, UniProt P35396).
T3 sequence (P35396 whole entry): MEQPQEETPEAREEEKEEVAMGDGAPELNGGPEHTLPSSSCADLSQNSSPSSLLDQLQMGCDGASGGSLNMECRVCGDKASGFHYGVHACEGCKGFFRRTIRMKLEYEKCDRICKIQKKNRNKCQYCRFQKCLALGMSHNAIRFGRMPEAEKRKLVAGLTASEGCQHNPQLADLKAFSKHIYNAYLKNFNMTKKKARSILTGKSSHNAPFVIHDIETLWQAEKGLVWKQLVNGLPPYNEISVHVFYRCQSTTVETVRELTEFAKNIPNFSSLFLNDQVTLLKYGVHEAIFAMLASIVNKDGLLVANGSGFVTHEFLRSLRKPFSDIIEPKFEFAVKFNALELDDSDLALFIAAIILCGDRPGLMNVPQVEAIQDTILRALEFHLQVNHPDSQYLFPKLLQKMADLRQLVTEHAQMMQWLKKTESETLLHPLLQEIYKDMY
Briefly: Compound was tested for its agonist activity against murine Peroxisome proliferator activated receptor delta-GAL4 chimeric receptor in transfected CV-1 cells. The experiment is classed as functional, cell-based.

In experiment [4] the target is T4, Peroxisome proliferator-activated receptor alpha (Mus musculus, UniProt P23204).
T4 sequence (P23204 whole entry): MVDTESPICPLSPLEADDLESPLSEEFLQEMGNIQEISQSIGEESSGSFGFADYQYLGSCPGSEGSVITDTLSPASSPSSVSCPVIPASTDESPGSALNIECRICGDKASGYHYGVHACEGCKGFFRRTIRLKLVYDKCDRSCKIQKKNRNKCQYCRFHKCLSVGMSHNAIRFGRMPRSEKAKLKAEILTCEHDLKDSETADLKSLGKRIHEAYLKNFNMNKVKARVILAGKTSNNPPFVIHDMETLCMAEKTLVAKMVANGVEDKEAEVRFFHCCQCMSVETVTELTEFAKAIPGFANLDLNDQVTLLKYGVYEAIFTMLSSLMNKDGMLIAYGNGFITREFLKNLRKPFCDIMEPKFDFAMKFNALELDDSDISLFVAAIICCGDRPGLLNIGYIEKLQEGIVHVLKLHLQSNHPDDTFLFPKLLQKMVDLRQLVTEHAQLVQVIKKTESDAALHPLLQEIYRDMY
Kind of experiment: Compound was tested for its agonist activity against murine Peroxisome proliferator activated receptor alpha-Gal4 chimeric receptor transfected CV-1 cells. The experiment is classed as functional, cell-based. The method, boiled down: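 PPAR-GAL4 chimeric receptor transiently transfected into CV-1 cells; reporter activity read after compound exposure, with concentrations tested up to 300 µM.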

Experiment [5] concerns the target T5, Peroxisome proliferator-activated receptor alpha (Homo sapiens, UniProt Q07869).
T5 sequence (Q07869 whole entry): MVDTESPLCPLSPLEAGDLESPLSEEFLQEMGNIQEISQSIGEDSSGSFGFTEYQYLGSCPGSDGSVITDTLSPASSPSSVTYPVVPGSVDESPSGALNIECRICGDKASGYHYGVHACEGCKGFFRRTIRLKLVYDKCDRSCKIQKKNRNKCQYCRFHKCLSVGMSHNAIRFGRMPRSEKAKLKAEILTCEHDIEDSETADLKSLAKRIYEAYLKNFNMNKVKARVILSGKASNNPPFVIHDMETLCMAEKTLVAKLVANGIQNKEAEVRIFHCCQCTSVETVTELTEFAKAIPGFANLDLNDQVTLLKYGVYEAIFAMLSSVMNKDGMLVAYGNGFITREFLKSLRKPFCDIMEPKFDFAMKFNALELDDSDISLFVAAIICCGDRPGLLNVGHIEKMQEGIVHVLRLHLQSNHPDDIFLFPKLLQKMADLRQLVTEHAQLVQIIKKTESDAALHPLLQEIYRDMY

For experiment [6], the target named is T6, Peroxisome proliferator-activated receptor gamma (Homo sapiens, UniProt P37231).
T6 sequence (P37231 whole entry): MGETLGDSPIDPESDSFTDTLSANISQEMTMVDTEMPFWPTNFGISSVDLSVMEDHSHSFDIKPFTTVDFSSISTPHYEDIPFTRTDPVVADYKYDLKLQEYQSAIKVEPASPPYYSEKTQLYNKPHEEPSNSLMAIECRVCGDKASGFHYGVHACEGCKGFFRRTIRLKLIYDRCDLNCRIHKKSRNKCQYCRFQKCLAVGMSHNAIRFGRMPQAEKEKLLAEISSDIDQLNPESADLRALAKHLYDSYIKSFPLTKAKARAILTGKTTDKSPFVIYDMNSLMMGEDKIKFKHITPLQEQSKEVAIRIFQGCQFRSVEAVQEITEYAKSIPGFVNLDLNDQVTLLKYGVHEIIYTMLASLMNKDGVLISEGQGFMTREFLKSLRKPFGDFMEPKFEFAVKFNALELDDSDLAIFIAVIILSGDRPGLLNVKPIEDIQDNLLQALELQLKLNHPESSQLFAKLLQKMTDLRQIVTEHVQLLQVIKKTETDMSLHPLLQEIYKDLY

Experiment [7] concerns the target T1, Peroxisome proliferator-activated receptor delta. Briefly: Compound was tested for agonist activity on human Peroxisome proliferator activated receptor delta-GAL4 chimeric receptor in transfected CV-1 cells; IA = Inactive. The experiment is classed as functional, cell-based.
The target in experiment [8] is T3, Peroxisome proliferator-activated receptor delta. Briefly: Compound was tested for its agonist activity against murine Peroxisome proliferator activated receptor delta-GAL4 chimeric receptor in transfected CV-1 cells; IA = Inactive. The experiment is classed as functional, cell-based.

Broadly, the EC50 is the midpoint of the concentration-response curve. Low values mean a more potent agent, high ones a less potent agent. As for `CCCCCCCN(CCc1ccc(SC(C)(C)C(=O)O)cc1)C(=O)Nc1ccc(F)cc1F` [GSK-9578], the minimal effective dose in the experiment filed under Rattus norvegicus was 0.2 mg/kg. The EC50 in experiment [1] was found to be 1.4 µM; in experiment [2], 1.5 µM; in experiment [3], 2.6 µM; in [4] it was 0.005 µM.
Consider `CCCCCCCN(CCc1ccc(OC(C)(C)C(=O)O)cc1)C(=O)Nc1ccc(F)cc1`, for which the concentration for a half-maximal effect (EC50) in [5] was 0.41 µM; in [6], 0.28 µM; in experiment [1] it was 3.1 µM; in experiment [2] it was 0.87 µM; in [3] it was 5.5 µM; in experiment [4], 0.033 µM. Besides, the minimal effective dose in the experiment filed under Rattus norvegicus came out at 0.1 mg/kg.
As for `CC(C)(Oc1ccc(C(=O)c2ccc(Cl)cc2)cc1)C(=O)O` [FENOFIBRIC ACID], the results for the EC50 entry in [7], in experiment [8] and in experiment [2] were “Not Active”, “Not Active” and 250 µM, respectively. The minimal effective dose in the experiment listed under Rattus norvegicus was 50 mg/kg.
On to `CC(C)(Oc1ccc(CCN(C(=O)Nc2ccc(F)cc2F)C2CCCCCC2)cc1)C(=O)O`, for which the minimal effective dose in the experiment filed under Rattus norvegicus was found to be 1 mg/kg. The EC50 in experiment [6] amounted to 0.006 µM; in experiment [1], 0.79 µM; in experiment [2], 0.012 µM; in experiment [3], 1.4 µM; in [4], 0.12 µM.
Take `CCCCCCCN(CCc1ccc(OC(C)(C)C(=O)O)cc1)C(=O)Nc1ccc(F)cc1F`: the EC50 in [5] was determined as 0.79 µM; in experiment [6] it was 0.2 µM; in experiment [2], 0.4 µM; in [3] it was 3.2 µM; in experiment [4] it was 0.01 µM. Besides, the minimal effective dose in the experiment filed under Rattus norvegicus amounted to 0.1 mg/kg.
As to `CC(C)(Oc1ccc(Cl)cc1)C(=O)O` [CLOFIBRIC ACID], the EC50 entry in experiment [7] is “Not Active”; in [5] it was 55 µM; in experiment [6], over 300 µM; in experiment [8], “Not Active”; in experiment [2], over 300 µM; in [4], 50 µM.
`CC(C)(Oc1ccc(CCNC(=O)c2ccc(Cl)cc2)cc1)C(=O)O` [BEZAFIBRATE]: the minimal effective dose in the experiment filed under Rattus norvegicus stood at 50 mg/kg. In addition, the EC50 in [6] was 60 µM; in experiment [1], 20 µM; in experiment [2], 55 µM; in experiment [3], 110 µM; in experiment [4], 90 µM.
On to `CC(C)(Oc1ccc(CCN(CCCCCC2CCCCC2)C(=O)Nc2ccc(F)cc2)cc1)C(=O)O`, for which the EC50 stood at 0.15 µM in experiment [5]; 1.6 µM in [6]; 1 µM in experiment [2]; 23 µM in [3]; 0.053 µM in experiment [4]. In the experiment listed under Rattus norvegicus, the minimal effective dose turned out to be 1 mg/kg.

Values taken from ChEMBL document CHEMBL1132388, “A ureido-thioisobutyric acid (GW9578) is a subtype-selective PPARalpha agonist with potent lipid-lowering activity” (J Med Chem, 1999).
